ChEMBL document CHEMBL4311965, “Antimicrobial activity of amphipathic α,α-disubstituted β-amino amide derivatives against ESBL - CARBA producing multi-resistant bacteria; effect of halogenation, lipophilicity and cationic character” (Eur J Med Chem, 2019)
Converted amounts (≈) assume the structure as drawn.

Legend:
Pseudomonas aeruginosa [1] = assay: Antibacterial activity against multidrug-resistant Pseudomonas aeruginosa K34-7 producing Verona integron encoded metallo beta-lactamse-2 cultured in MHB medium assessed as reduction in bacterial growth incubated for 24 hrs by microdilution susceptibility test; type: functional; conditions: K34-7, 24 h
Method in brief: (§1)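 Broth microdilution per CLSI M07-A9 (modified). Working solutions made from concentrated DMSO stocks kept at r.t., diluted in double-distilled water, final DMSO <1%. Inoculum 1–1.2 x 10⁶ cells/mL in Mueller-Hinton broth, mixed 1:1 with compound. 37 °C, 24 h, four parallels. Read as OD₆₀₀. Where precipitation left residual OD, the point of major OD decrease was taken as the inhibitory concentration.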

Staphylococcus aureus [2] = assay: Antibacterial activity against multidrug-resistant Staphylococcus aureus 85/2082 cultured in MHB medium assessed as reduction in bacterial growth incubated for 24 hrs by microdilution susceptibility test; type: functional; conditions: 85/2082, 24 h; method in brief: as §1
Staphylococcus aureus [3] = assay: Antibacterial activity against Staphylococcus aureus ATCC 9144 cultured in MHB medium assessed as no bacterial growth incubated at 37 degC for 24 hrs by microdilution susceptibility test; type: functional; conditions: ATCC 9144, 24 h
Method in brief: (§2)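 Broth microdilution per CLSI M07-A9 with modifications. Inoculum about 2.5–3 x 10⁴ cells/mL in Mueller-Hinton broth, mixed 1:1 with test derivative. DMSO stocks diluted in double-distilled water, final DMSO <1%. Incubation 24 h at 37 °C (20 °C for C. glutamicum). Growth and sterility controls included; oxytetracycline reference.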

Enterococcus faecium [4] = assay: Antibacterial activity against multidrug-resistant Enterococcus faecium 50758899 cultured in BHIB medium assessed as reduction in bacterial growth incubated for 24 hrs by microdilution susceptibility test; type: functional; conditions: Enterococcus faecium, 50758899, 24 h
Method in brief: (§3)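 Enterococci grown in Brain Heart Infusion broth, otherwise broth microdilution per CLSI M07-A9 (modified). Concentrated DMSO stocks kept at r.t. and diluted in double-distilled water, final DMSO <1%. Inoculum 1–1.2 x 10⁶ cells/mL mixed 1:1 with compound. 37 °C, 24 h, four parallels. OD₆₀₀ read-out, lowest concentration with no growth.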

[5] = Aqueous solubility of the compound in DMSO; type: physicochemical
MRC5 = assay: Cytotoxicity against human MRC5 cells assessed as reduction in cell viability incubated for 4 hrs by CellTiter 96 Aqueous One Solution Reagent based assay; conditions: MRC5, 4 h
Method in brief: (§4)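 HepG2 and MRC-5 cells seeded at 35 000 and 15 000 cells/well respectively, then held overnight at 37 °C, 5% CO₂. Compounds in serum-free MEM Earle's applied for 4 h. MTS reagent (CellTiter 96 AQueous One) added for a further 1 h, absorbance read at 485 nm. Survival expressed relative to medium (negative) and Triton X-100 (positive) controls.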

Escherichia coli [6] = assay: Antibacterial activity against Escherichia coli ATCC 25922 cultured in MHB medium assessed as no bacterial growth incubated at 37 degC for 24 hrs by microdilution susceptibility test; type: functional; conditions: ATCC 25922, 24 h; method in brief: as §2
Klebsiella pneumoniae = assay: Antibacterial activity against multidrug-resistant Klebsiella pneumoniae 50667959 producing Verona integron encoded metallo beta-lactamse-1 cultured in MHB medium assessed as reduction in bacterial growth incubated for 24 hrs by microdilution susceptibility test; type: functional; conditions: Klebsiella pneumoniae, 50667959, 24 h; method in brief: as §1
Staphylococcus aureus [7] = assay: Antibacterial activity against multidrug-resistant Staphylococcus aureus NCTC 10442 cultured in MHB medium assessed as reduction in bacterial growth incubated for 24 hrs by microdilution susceptibility test; type: functional; conditions: NCTC 10442, 24 h; method in brief: as §1
Acinetobacter baumannii = assay: Antibacterial activity against multidrug-resistant Acinetobacter baumannii K63-58 producing oxcillinase-23 cultured in MHB medium assessed as reduction in bacterial growth incubated for 24 hrs by microdilution susceptibility test; type: functional; conditions: K63-58, 24 h; method in brief: as §1
Enterococcus faecium [8] = assay: Antibacterial activity against multidrug-resistant Enterococcus faecium TUH50-22 cultured in BHIB medium assessed as reduction in bacterial growth incubated for 24 hrs by microdilution susceptibility test; type: functional; conditions: TUH50-22, 24 h; method in brief: as §3
Enterococcus faecium [9] = assay: Antibacterial activity against multidrug-resistant Enterococcus faecium 50901530 cultured in BHIB medium assessed as reduction in bacterial growth incubated for 24 hrs by microdilution susceptibility test; type: functional; conditions: Enterococcus faecium, 50901530, 24 h; method in brief: as §3
Pseudomonas aeruginosa [10] = assay: Antibacterial activity against multidrug-resistant Pseudomonas aeruginosa 50692520 producing Verona integron encoded metallo beta-lactamse cultured in MHB medium assessed as reduction in bacterial growth incubated for 24 hrs by microdilution susceptibility test; type: functional; conditions: Pseudomonas aeruginosa, 50692520, 24 h; method in brief: as §1
Escherichia coli [11] = assay: Antibacterial activity against multidrug-resistant Escherichia coli 50676002 producing New Delhi metallo-beta-lactamase-1 cultured in MHB medium assessed as reduction in bacterial growth incubated for 24 hrs by microdilution susceptibility test; type: functional; conditions: Escherichia coli, 50676002, 24 h; method in brief: as §1
Enterococcus faecium [12] = assay: Antibacterial activity against multidrug-resistant Enterococcus faecium K36-18 cultured in BHIB medium assessed as reduction in bacterial growth incubated for 24 hrs by microdilution susceptibility test; type: functional; conditions: K36-18, 24 h; method in brief: as §3
Staphylococcus aureus [13] = assay: Antibacterial activity against multidrug-resistant Staphylococcus aureus N315 cultured in MHB medium assessed as reduction in bacterial growth incubated for 24 hrs by microdilution susceptibility test; type: functional; conditions: N315, 24 h; method in brief: as §1
HepG2 = assay: Cytotoxicity against human HepG2 cells assessed as reduction in cell viability incubated for 4 hrs by CellTiter 96 Aqueous One Solution Reagent based assay; conditions: HepG2, 4 h; method in brief: as §4

Compound `NCCNC(=O)C(CN)(Cc1ccc(C(F)(F)F)cc1)Cc1ccc(C(F)(F)F)cc1` has an MIC (Pseudomonas aeruginosa [1]) greater than 32 µg/mL, an MIC (Staphylococcus aureus [2]) greater than 32 µg/mL and an MIC (Staphylococcus aureus [3]) of 8 µg/mL (≈ 17.9 µM). The MIC (Enterococcus faecium [4]) was 32 µg/mL (≈ 71.5 µM), the solubility [5] was “Soluble” and the EC50 (MRC5) was 16 µg/mL (≈ 35.8 µM). For the same compound, the MIC (Escherichia coli [6]) was 16 µg/mL (≈ 35.8 µM), the MIC (Klebsiella pneumoniae) was 32 µg/mL (≈ 71.5 µM) and the MIC (Staphylococcus aureus [7]) was greater than 32 µg/mL. The MIC (Acinetobacter baumannii) was greater than 32 µg/mL, the MIC (Enterococcus faecium [8]) was 8 µg/mL (≈ 17.9 µM) and the MIC (Enterococcus faecium [9]) was 16 µg/mL (≈ 35.8 µM). For the same compound, the MIC (Pseudomonas aeruginosa [10]) was greater than 32 µg/mL, the MIC (Escherichia coli [11]) was greater than 32 µg/mL and the MIC (Enterococcus faecium [12]) was 16 µg/mL (≈ 35.8 µM). For the same compound, the MIC (Staphylococcus aureus [13]) was greater than 32 µg/mL.

For `NCCNCC(CN)(Cc1ccc(F)c2ccccc12)Cc1ccc(F)c2ccccc12`, the MIC (Pseudomonas aeruginosa [1]) was 16 µg/mL (≈ 36.9 µM), the MIC (Staphylococcus aureus [2]) was 4 µg/mL (≈ 9.23 µM) and the MIC (Staphylococcus aureus [3]) was 2 µg/mL (≈ 4.61 µM). For the same compound, the EC50 (HepG2) was 12 µg/mL (≈ 27.7 µM), the MIC (Enterococcus faecium [4]) was 4 µg/mL (≈ 9.23 µM) and the EC50 (MRC5) was 9 µg/mL (≈ 20.8 µM). It also gave an MIC (Escherichia coli [6]) of 4 µg/mL (≈ 9.23 µM), an MIC (Klebsiella pneumoniae) of 8 µg/mL (≈ 18.5 µM) and an MIC (Staphylococcus aureus [7]) of 4 µg/mL (≈ 9.23 µM). The MIC (Acinetobacter baumannii) was 8 µg/mL (≈ 18.5 µM), the MIC (Enterococcus faecium [8]) was 4 µg/mL (≈ 9.23 µM) and the MIC (Enterococcus faecium [9]) was 4 µg/mL (≈ 9.23 µM). For the same compound, the MIC (Pseudomonas aeruginosa [10]) was 16 µg/mL (≈ 36.9 µM), the MIC (Escherichia coli [11]) was 8 µg/mL (≈ 18.5 µM) and the MIC (Enterococcus faecium [12]) was 4 µg/mL (≈ 9.23 µM). It also gave an MIC (Staphylococcus aureus [13]) of 4 µg/mL (≈ 9.23 µM).

`N#CC(Cc1cc(C(F)(F)F)cc(C(F)(F)F)c1)(Cc1cc(C(F)(F)F)cc(C(F)(F)F)c1)C(=O)NCCN` showed an MIC (Pseudomonas aeruginosa [1]) greater than 32 µg/mL, an MIC (Staphylococcus aureus [2]) of 32 µg/mL (≈ 55.2 µM) and an MIC (Staphylococcus aureus [3]) of 16 µg/mL (≈ 27.6 µM). The EC50 (HepG2) was 20 µg/mL (≈ 34.5 µM), the MIC (Enterococcus faecium [4]) was 8 µg/mL (≈ 13.8 µM) and the solubility [5] was “Soluble”. For the same compound, the EC50 (MRC5) was 12 µg/mL (≈ 20.7 µM), the MIC (Escherichia coli [6]) was 32 µg/mL (≈ 55.2 µM) and the MIC (Klebsiella pneumoniae) was greater than 32 µg/mL. For the same compound, the MIC (Staphylococcus aureus [7]) was 32 µg/mL (≈ 55.2 µM), the MIC (Acinetobacter baumannii) was greater than 32 µg/mL and the MIC (Enterococcus faecium [8]) was 8 µg/mL (≈ 13.8 µM). For the same compound, the MIC (Enterococcus faecium [9]) was 16 µg/mL (≈ 27.6 µM), the MIC (Pseudomonas aeruginosa [10]) was greater than 32 µg/mL and the MIC (Escherichia coli [11]) was greater than 32 µg/mL. It also gave an MIC (Enterococcus faecium [12]) of 8 µg/mL (≈ 13.8 µM) and an MIC (Staphylococcus aureus [13]) greater than 32 µg/mL.

Work on `N=C(N)NCCNC(=O)C(CNC(=N)N)(Cc1ccc(F)c2ccccc12)Cc1ccc(F)c2ccccc12` yielded an MIC (Pseudomonas aeruginosa [1]) greater than 32 µg/mL, an MIC (Staphylococcus aureus [2]) of 4 µg/mL (≈ 7.52 µM) and an MIC (Staphylococcus aureus [3]) of 2 µg/mL (≈ 3.76 µM). It also gave an MIC (Enterococcus faecium [4]) of 16 µg/mL (≈ 30.1 µM), an MIC (Escherichia coli [6]) of 16 µg/mL (≈ 30.1 µM) and an MIC (Klebsiella pneumoniae) greater than 32 µg/mL. It also gave an MIC (Staphylococcus aureus [7]) of 4 µg/mL (≈ 7.52 µM), an MIC (Acinetobacter baumannii) greater than 32 µg/mL and an MIC (Enterococcus faecium [8]) of 8 µg/mL (≈ 15 µM). For the same compound, the MIC (Enterococcus faecium [9]) was 4 µg/mL (≈ 7.52 µM), the MIC (Pseudomonas aeruginosa [10]) was greater than 32 µg/mL and the MIC (Escherichia coli [11]) was 32 µg/mL (≈ 60.2 µM). The MIC (Enterococcus faecium [12]) was 16 µg/mL (≈ 30.1 µM) and the MIC (Staphylococcus aureus [13]) was 4 µg/mL (≈ 7.52 µM).

For `NCCNCC(CN)(Cc1cc(C(F)(F)F)cc(C(F)(F)F)c1)Cc1cc(C(F)(F)F)cc(C(F)(F)F)c1`, the MIC (Pseudomonas aeruginosa [1]) was 32 µg/mL (≈ 56.2 µM), the MIC (Staphylococcus aureus [2]) was 8 µg/mL (≈ 14 µM) and the MIC (Staphylococcus aureus [3]) was 4 µg/mL (≈ 7.02 µM). The EC50 (HepG2) was 7 µg/mL (≈ 12.3 µM), the MIC (Enterococcus faecium [4]) was 8 µg/mL (≈ 14 µM) and the EC50 (MRC5) was 14 µg/mL (≈ 24.6 µM). For the same compound, the MIC (Escherichia coli [6]) was 4 µg/mL (≈ 7.02 µM), the MIC (Klebsiella pneumoniae) was 8 µg/mL (≈ 14 µM) and the MIC (Staphylococcus aureus [7]) was 8 µg/mL (≈ 14 µM). The MIC (Acinetobacter baumannii) was 8 µg/mL (≈ 14 µM), the MIC (Enterococcus faecium [8]) was 4 µg/mL (≈ 7.02 µM) and the MIC (Enterococcus faecium [9]) was 8 µg/mL (≈ 14 µM). The MIC (Pseudomonas aeruginosa [10]) was 32 µg/mL (≈ 56.2 µM), the MIC (Escherichia coli [11]) was 8 µg/mL (≈ 14 µM) and the MIC (Enterococcus faecium [12]) was 8 µg/mL (≈ 14 µM). It also gave an MIC (Staphylococcus aureus [13]) of 8 µg/mL (≈ 14 µM).

`N=C(N)NCCNC(=O)C(CNC(=N)N)(Cc1cc(C(F)(F)F)cc(C(F)(F)F)c1)Cc1cc(C(F)(F)F)cc(C(F)(F)F)c1` showed an MIC (Pseudomonas aeruginosa [1]) of 32 µg/mL (≈ 47.9 µM), an MIC (Staphylococcus aureus [2]) of 8 µg/mL (≈ 12 µM) and an MIC (Staphylococcus aureus [3]) of 2 µg/mL (≈ 3 µM). For the same compound, the EC50 (HepG2) was greater than 64 µg/mL, the MIC (Enterococcus faecium [4]) was 8 µg/mL (≈ 12 µM) and the EC50 (MRC5) was greater than 64 µg/mL. For the same compound, the MIC (Escherichia coli [6]) was 4 µg/mL (≈ 5.99 µM), the MIC (Klebsiella pneumoniae) was greater than 32 µg/mL and the MIC (Staphylococcus aureus [7]) was 8 µg/mL (≈ 12 µM). The MIC (Acinetobacter baumannii) was greater than 32 µg/mL, the MIC (Enterococcus faecium [8]) was 4 µg/mL (≈ 5.99 µM) and the MIC (Enterococcus faecium [9]) was 4 µg/mL (≈ 5.99 µM). The MIC (Pseudomonas aeruginosa [10]) was 16 µg/mL (≈ 24 µM), the MIC (Escherichia coli [11]) was 32 µg/mL (≈ 47.9 µM) and the MIC (Enterococcus faecium [12]) was 8 µg/mL (≈ 12 µM). It also gave an MIC (Staphylococcus aureus [13]) of 4 µg/mL (≈ 5.99 µM).
